Source: ChEMBL document CHEMBL4368943 (J Med Chem, 2019)
pIC50: −log10 of the molar value. The source made the active and inactive calls. No cut-off for these calls is given here.

What was measured:
[1] = tested on: MCF7; test: Inhibition of cell growth in human MCF7 cells after 4 days by wst-8-based colorimetric analysis relative to control; assay type: functional
Outline: (§1)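 Cells seeded at 1500/well overnight, then exposed to graded compound doses for 4 days. Growth read by colorimetric WST-8 assay. GI50 from fitted curves. MCF-7 cells were kept in DMEM, 10% FBS, passages 3−8; human mammary epithelial cells were run the same way.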

[2] = tested on: MCF7; test: Antiproliferative activity against human MCF7 cells at 10 to 300 nM after 5 days by crystal violet staining based assay; assay type: functional, cell-based
Outline: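 MCF-7 cells in DMEM with 10% FBS and penicillin/streptomycin, passages 3−8, exposed to compounds at 10, 100 and 300 nM for 5 days, then fixed and stained with crystal violet.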

[3] = tested on: MCF7; test: Inhibition of cell growth in human MCF7 cells after 4 days by wst-8-based colorimetric analysis; assay type: functional; details: MCF7, 96 h; outline: as §1
[4] = Binding affinity to His-TEV-tagged VHL (54 to 213 residues) (unknown origin)/Elongin B (1 to 118 residues)/Elongin C (1 to 96 residues) expressed in Escherichia coli BL21(DE3) by FP assay; set-up: species or system Homo sapiens
Outline: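 Competitive FP. Tracer is a fluorescent VHL ligand (Kd 2.3 nM). VHL–ElonginB/C complex and tracer each at 5 nM final, preincubated. Compound in DMSO (5 µL into 95 µL) for 60 min at room temperature with shaking. Ex 485/em 530 nm. IC50 by nonlinear regression; Ki from probe KD and protein/probe concentrations. Duplicate, three independent experiments.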

| Compound | Imax [1] | Activity [2] | GI50 [3] | pIC50 [4] |
| --- | --- | --- | --- | --- |
| C[C@]12CC[C@@H]3c4ccc(O)cc4C[C@@H](CCCCCCCCC[S+]([O-])CCCC(F)(F)C(F)(F)F)[C@H]3[C@@H]1CC[C@@H]2O (some centres not stated) [FULVESTRANT] | 43.8% | Active | 170 pM | – |
| O=C(c1ccc(OCCN2CCCCC2)cc1)c1c(-c2ccc(O)cc2)sc2cc(O)ccc12 [RALOXIFENE] | 34% | Active | 79 pM | – |
| C#Cc1ccc([C@H](C)NC(=O)[C@@H]2C[C@@H](O)CN2C(=O)[C@@H](NC(C)=O)C(C)(C)C)cc1 | – | – | – | 6.06 |
